The source made the active and inactive calls. No cut-off for these calls is given here.
Tests used:
[1] = target: T1, Progesterone receptor (Homo sapiens) (UniProt P06401); experiment: Agonist activity at progesterone receptor expressed in T47D cells relative to progesterone; type: functional, cell-based
T1 sequence (whole entry): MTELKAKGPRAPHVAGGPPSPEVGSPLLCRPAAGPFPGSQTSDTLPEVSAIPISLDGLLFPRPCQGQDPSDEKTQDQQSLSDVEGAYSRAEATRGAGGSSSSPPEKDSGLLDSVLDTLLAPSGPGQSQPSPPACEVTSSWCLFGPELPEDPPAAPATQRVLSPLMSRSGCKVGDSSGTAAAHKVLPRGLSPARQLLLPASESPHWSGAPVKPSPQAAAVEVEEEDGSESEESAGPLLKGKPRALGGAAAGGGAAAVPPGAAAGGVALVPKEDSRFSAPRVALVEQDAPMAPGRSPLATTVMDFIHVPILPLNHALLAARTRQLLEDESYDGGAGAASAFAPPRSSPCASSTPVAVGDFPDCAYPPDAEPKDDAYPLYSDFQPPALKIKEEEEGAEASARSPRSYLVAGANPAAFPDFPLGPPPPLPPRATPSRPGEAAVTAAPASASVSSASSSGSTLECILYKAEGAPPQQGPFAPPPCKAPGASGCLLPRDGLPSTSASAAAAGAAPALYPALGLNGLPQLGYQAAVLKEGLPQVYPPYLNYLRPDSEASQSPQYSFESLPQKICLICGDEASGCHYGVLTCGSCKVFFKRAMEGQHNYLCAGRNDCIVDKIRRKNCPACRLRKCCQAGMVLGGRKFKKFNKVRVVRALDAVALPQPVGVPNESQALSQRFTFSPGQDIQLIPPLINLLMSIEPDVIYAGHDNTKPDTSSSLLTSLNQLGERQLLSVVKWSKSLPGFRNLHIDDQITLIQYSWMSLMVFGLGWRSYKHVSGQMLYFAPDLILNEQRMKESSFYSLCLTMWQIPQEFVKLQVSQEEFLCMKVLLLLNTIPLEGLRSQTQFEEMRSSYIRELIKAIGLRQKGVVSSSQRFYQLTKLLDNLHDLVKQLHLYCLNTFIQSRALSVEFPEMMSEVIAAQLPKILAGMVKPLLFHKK
Summary of the method: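 Human T47D breast carcinoma cells; agonist mode; read-out is alkaline phosphatase activity; values are the average of at least duplicate determinations.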

Progesterone receptor [2] = target: T2, Progesterone receptor (Homo sapiens, UniProt P06401); experiment: (§1) Agonist activity at progesterone receptor expressed in T47D cells by alkaline phosphatase assay; type: functional, cell-based
T2 sequence (P06401 whole entry): T1 sequence (whole entry)
Summary of the method: (§2)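 Human T47D breast carcinoma cells; alkaline phosphatase activity measured. EC50 is the concentration giving 50% effect; efficacy shown in parentheses. Average of at least duplicate determinations.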

[3] = target: T1, Progesterone receptor (Homo sapiens); experiment: (§3) Antagonist activity at progesterone receptor expressed in T47D cells assessed as inhibition of progesterone-induced alkaline phosphatase activity; type: functional, cell-based; settings: for inhibition: concentration not given here
Summary of the method: (§4)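 Human T47D breast carcinoma cells stimulated with 1 nM progesterone; compound inhibition of induced alkaline phosphatase activity. IC50 is 50% inhibition. Average of at least duplicate determinations.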

Progesterone receptor [4] = target: T2, Progesterone receptor; experiment: as §3; type: functional, cell-based; summary of the method: as §4
Cynomolgus monkey = experiment: Inhibition of ovulation-induced progesterone levels in po dosed cynamologous monkey; type: functional, Macaca fascicularis
Summary of the method: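 Cynomolgus monkeys dosed orally once daily from day 2 to 28 of the menstrual cycle; vehicle 2% Tween 80/0.5% methylcellulose. Serum progesterone sampled three times weekly until the next menses. Ovulation inferred from the progesterone pattern.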

[5] = target: T1, Progesterone receptor (Homo sapiens); experiment: as §1; type: functional, cell-based; summary of the method: as §2
Rattus norvegicus [6] = experiment: Effect on estrogen-induced synthesis of complement component C3 in po dosed Sprague-Dawley rat uterus epithelial cells; type: functional; settings: Epithelial cell
Summary of the method: (§5)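 Adult ovariectomized Sprague–Dawley rats (60-day-old, surgery at least 8 days before dosing), groups of six, acclimated at least 72 h. Compound given once daily for 2 days, by sc injection or oral gavage, in 10% ethanol/corn oil. Ethinyl estradiol given orally on day 2. Uteri taken about 24 h later. C3 mRNA measured by Northern blot, normalized to 28S rRNA. Log-transformed ratios; Huber M-estimator.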

Rattus norvegicus [7] = experiment: Effect on uterine decidualization in po dosed ovariectomized Sprague-Dawley rat after 7 days; type: organism-based; settings: 168 h
Summary of the method: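 Ovariectomized mature Sprague–Dawley rats (~60-day-old, 230 g), groups of 4–5, dosed once daily for 7 days by gavage. Half-log dose steps. One uterine horn decidually stimulated; the contralateral horn is the control. Horns weighed about 24 h after the last dose. D-horn/C-horn ratio log-transformed; Huber M-estimator; ANOVA and nonlinear dose–response fitting.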

[8] = Clearance in rat at 1 mg/kg, iv; type: ADME, organism-based; design: dose 1 mg/kg, route intravenous; settings: in vivo
Summary of the method: (§6)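 Female rats, single dose of 1 mg/kg given as IV bolus or orally. AUC0–∞, clearance, volume of distribution and terminal half-life taken from the IV arm. Oral exposure gives AUC0–∞; bioavailability from oral versus IV exposure.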

Progesterone receptor [9] = target: T2, Progesterone receptor; experiment: Binding affinity to cytosolic PR in T47D cells by competition binding assay; type: cell-based
[10] = Bioavailability in rat at 1 mg/kg, po; type: ADME, organism-based; settings: in vivo; summary of the method: as §6
Androgen receptor [11] = target: T3, Androgen receptor (Homo sapiens, UniProt P10275); experiment: Agonist activity at androgen receptor expressed in mouse fibroblast L929 cells by HRE-tk luciferase assay
T3 sequence (P10275 whole entry): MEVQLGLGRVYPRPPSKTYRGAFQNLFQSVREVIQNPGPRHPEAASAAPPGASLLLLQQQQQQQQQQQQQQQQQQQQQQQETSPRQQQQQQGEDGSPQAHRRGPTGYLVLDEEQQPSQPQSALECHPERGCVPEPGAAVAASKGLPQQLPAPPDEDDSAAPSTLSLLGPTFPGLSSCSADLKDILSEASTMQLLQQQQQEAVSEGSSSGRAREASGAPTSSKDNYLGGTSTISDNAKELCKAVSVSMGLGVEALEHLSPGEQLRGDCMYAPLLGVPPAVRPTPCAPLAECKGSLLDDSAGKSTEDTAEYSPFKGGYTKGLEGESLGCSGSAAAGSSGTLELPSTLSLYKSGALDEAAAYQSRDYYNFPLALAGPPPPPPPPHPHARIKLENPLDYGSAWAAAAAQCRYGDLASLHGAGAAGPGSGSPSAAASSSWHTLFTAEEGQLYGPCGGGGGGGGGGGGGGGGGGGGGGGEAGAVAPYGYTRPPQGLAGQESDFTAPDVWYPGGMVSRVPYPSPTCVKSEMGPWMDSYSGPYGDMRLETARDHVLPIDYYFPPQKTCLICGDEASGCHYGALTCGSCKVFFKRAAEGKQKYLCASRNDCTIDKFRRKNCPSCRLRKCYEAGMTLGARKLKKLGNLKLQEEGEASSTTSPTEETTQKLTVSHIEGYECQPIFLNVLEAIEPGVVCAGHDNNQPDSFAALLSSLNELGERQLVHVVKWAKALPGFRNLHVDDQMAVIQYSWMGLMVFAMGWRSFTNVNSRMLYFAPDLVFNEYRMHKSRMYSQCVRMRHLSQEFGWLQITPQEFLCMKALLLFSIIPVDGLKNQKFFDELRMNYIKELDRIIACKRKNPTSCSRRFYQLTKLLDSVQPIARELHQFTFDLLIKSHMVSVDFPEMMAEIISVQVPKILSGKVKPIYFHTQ

[12] = Terminal half life in rat at 1 mg/kg, iv; type: ADME, organism-based; design: dose 1 mg/kg, route intravenous; settings: in vivo; summary of the method: as §6
[13] = AUC (0 to infinity) in rat at 1 mg/kg, po; type: ADME, organism-based; design: time infinity, dose 1 mg/kg, route oral; settings: plasma; summary of the method: as §6
[14] = AUC (0 to infinity) in rat at 1 mg/kg, iv; type: ADME, organism-based; design: time infinity, dose 1 mg/kg, route intravenous; settings: plasma; summary of the method: as §6
Glucocorticoid receptor [15] = target: T4, Glucocorticoid receptor (Homo sapiens, UniProt P04150); experiment: Agonist activity at glucocorticoid receptor expressed in L929 cells by HRE-tk luciferase assay
T4 sequence (P04150 whole entry): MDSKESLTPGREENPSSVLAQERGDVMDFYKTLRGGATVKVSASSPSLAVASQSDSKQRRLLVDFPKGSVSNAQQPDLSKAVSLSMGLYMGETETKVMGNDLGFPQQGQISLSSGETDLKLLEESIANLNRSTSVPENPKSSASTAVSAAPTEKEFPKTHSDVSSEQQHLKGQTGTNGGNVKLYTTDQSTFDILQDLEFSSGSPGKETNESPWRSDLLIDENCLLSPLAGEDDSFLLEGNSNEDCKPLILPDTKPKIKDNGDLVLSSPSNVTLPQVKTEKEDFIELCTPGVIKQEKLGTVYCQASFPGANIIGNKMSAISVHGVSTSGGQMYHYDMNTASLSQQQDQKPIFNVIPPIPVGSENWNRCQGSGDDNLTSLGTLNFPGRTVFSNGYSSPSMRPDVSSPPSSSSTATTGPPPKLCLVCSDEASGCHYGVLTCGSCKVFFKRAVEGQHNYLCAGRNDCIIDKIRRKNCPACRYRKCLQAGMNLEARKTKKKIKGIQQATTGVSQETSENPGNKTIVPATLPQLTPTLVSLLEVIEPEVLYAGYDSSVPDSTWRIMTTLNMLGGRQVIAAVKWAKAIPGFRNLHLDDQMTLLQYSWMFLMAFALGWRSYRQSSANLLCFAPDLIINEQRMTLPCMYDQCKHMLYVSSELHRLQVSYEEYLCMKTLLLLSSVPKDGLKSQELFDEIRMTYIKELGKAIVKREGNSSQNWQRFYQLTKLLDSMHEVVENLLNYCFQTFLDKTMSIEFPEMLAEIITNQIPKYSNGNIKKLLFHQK

Glucocorticoid receptor [16] = target: T4, Glucocorticoid receptor; experiment: Antagonist activity at glucocorticoid receptor expressed in L929 cells by HRE-tk luciferase assay
Androgen receptor [17] = target: T3, Androgen receptor; experiment: Antagonist activity at androgen receptor expressed in mouse fibroblast L929 cells by HRE-tk luciferase assay
[18] = Volume of distribution in rat at 1 mg/kg, iv; type: ADME, organism-based; design: dose 1 mg/kg, route intravenous; settings: in vivo; summary of the method: as §6
Rattus norvegicus [19] = experiment: Effect on estrogen-induced synthesis of complement component C3 in sc dosed Sprague-Dawley rat uterus epithelial cells; type: functional, Epithelial cell; summary of the method: as §5

SMILES | Efficacy [1] [%] | EC50 (Progesterone receptor [2]) [nM] | Activity [3] | further results
Fc1ccc(-c2ccc3[nH]c(=S)n(C4CCCC4)c3c2)cc1F | 75 | 62.5 | inactive | 
Cn1c(C#N)ccc1-c1ccc2[nH]c(=O)n(C3CCC3)c2c1 |  | > 3000 |  | 
Fc1ccc(-c2ccc3[nH]c(=S)n(C4CCCC4)c3c2)cc1Cl | 55 | 49.3 | inactive | 
CCC(CC)n1c(=S)[nH]c2ccc(-c3cc(F)cc(C#N)c3)cc21 | 70 | 270 |  | inhibition [3]: 50%; IC50 (Progesterone receptor [4]): 3.6 nM
Cn1c(C#N)ccc1-c1ccc2[nH]c(=S)n(C3CCC3)c2c1 | 70 | 0.5 | inactive | 
N#Cc1cc(F)cc(-c2ccc3[nH]c(=S)n(C4CCC4)c3c2)c1 | 60 | 2.7 | inactive | 
Cn1c(C#N)ccc1-c1ccc2c(c1)C(C)(C)OC(=S)N2 [TANAPROGET] |  |  |  | ED100 (Cynomolgus monkey): 0.01 mg/kg
CCC(CC)n1c(=S)[nH]c2ccc(-c3ccc(F)c(Cl)c3)cc21 |  |  |  | Activity [5]: inactive; inhibition [3]: 60%; IC50 (Progesterone receptor [4]): 33.7 nM
Cn1c(C#N)ccc1-c1ccc2[nH]c(=S)n(C3CCCC3)c2c1 | 75 | 0.1 | inactive | ED50 (Rattus norvegicus [6]): 0.003 mg/kg; ED50 (Rattus norvegicus [7]): 0.02 mg/kg; clearance [8]: 25 mL/min/kg; IC50 (Progesterone receptor [9]): 0.4 nM; ED100 (Cynomolgus monkey): 0.03 mg/kg; bioavailability [10]: 71%; EC50 (Androgen receptor [11]): > 10000 nM; half-life [12]: 4.4 h; AUC(0-inf) [13]: 480 ng·h/mL; AUC(0-inf) [14]: 680 ng·h/mL; EC50 (Glucocorticoid receptor [15]): > 10000 nM; IC50 (Glucocorticoid receptor [16]): 99 nM; IC50 (Androgen receptor [17]): 1000 nM; Vd [18]: 7.6 L/kg
CCC(CC)n1c(=S)[nH]c2ccc(-c3ccc(C#N)n3C)cc21 | 70 | 1 | inactive | 
Cn1c(C#N)ccc1-c1ccc2[nH]c(=O)n(C3CCCC3)c2c1 |  | > 3000 |  | IC50 (Progesterone receptor [9]): 26.2 nM
CC(=O)[C@H]1CC[C@H]2[C@@H]3CCC4=CC(=O)CC[C@]4(C)[C@H]3CC[C@]12C [PROGESTERONE] |  |  | inactive | 
CCC(CC)n1c(=O)[nH]c2ccc(-c3ccc(C#N)n3C)cc21 |  | > 3000 |  | IC50 (Progesterone receptor [4]): 11.7 nM
CC(=O)O[C@]1(C(C)=O)CC[C@H]2[C@@H]3C[C@H](C)C4=CC(=O)CC[C@]4(C)[C@H]3CC[C@@]21C [MEDROXYPROGESTERONE ACETATE] |  |  | inactive | ED5 (Rattus norvegicus [19]): 0.03 mg/kg

Source: ChEMBL document CHEMBL1149694, “5-(3-Cyclopentyl-2-thioxo-2,3-dihydro-1H-benzimidazol-5-yl)-1-methyl-1H-pyrrole-2-carbonitrile: A novel, highly potent, selective, and orally active non-steroidal progesterone receptor agonist” (Bioorg Med Chem, 2007)
